target: T1, Protein cereblon/Androgen receptor (Homo sapiens, UniProt P10275+Q96SW2); test: Protac activity at CRBN/AR in human VCaP cells assessed as induction of AR degradation at 0.001 uM measured after 24 hrs by western blot analysis relative to control; assay type: cell-based; conditions: not given
T1 sequence (P10275 whole entry, looked up): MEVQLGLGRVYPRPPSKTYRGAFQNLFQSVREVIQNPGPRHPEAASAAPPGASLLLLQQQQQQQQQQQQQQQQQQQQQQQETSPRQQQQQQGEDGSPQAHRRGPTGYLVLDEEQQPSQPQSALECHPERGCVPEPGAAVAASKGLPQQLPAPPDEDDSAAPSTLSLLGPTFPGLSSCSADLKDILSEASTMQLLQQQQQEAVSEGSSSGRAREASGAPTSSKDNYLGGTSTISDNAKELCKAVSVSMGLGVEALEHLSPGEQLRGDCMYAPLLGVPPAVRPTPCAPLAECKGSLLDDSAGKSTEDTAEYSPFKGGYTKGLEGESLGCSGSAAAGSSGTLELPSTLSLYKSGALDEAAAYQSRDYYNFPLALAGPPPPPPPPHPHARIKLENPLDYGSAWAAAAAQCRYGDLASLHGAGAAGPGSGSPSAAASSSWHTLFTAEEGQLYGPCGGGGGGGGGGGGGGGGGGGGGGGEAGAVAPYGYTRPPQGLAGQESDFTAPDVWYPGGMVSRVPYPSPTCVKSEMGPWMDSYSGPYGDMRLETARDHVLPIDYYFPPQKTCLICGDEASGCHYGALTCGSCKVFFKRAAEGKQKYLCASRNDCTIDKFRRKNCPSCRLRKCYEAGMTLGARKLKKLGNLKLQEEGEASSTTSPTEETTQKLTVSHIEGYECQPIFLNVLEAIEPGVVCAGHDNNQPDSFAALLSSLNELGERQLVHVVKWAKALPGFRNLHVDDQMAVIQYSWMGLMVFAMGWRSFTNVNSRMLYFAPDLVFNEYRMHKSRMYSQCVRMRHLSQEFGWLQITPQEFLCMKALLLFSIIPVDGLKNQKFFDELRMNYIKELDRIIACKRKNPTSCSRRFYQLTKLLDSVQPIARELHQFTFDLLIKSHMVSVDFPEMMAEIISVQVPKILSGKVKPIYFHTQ
T1 sequence (Q96SW2 whole entry, looked up): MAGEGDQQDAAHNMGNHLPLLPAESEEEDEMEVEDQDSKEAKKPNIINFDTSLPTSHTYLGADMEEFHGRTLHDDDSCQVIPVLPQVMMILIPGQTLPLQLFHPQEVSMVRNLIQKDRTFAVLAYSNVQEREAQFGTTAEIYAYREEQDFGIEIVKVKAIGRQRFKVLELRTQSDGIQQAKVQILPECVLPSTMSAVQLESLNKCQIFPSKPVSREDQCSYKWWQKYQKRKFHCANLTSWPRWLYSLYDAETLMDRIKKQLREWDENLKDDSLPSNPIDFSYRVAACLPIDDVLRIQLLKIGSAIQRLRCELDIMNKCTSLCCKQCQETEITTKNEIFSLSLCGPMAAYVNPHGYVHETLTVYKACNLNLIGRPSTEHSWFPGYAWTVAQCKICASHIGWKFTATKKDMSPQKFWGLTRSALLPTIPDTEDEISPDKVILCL

| Activity [%] | Structure (SMILES) |
| --- | --- |
| 28 | CC1(C)[C@H](NC(=O)c2ccc(NCCCCCCCNc3ccc4c(c3)C(=O)N(C3CCC(=O)NC3=O)C4=O)cc2)C(C)(C)[C@H]1Oc1ccc(C#N)c(Cl)c1 (some centres not stated) |
| 14 | CC1(C)[C@H](NC(=O)c2ccc(N3CCN(C4CCC5(CC4)CCN(c4ccc6c(c4)C(=O)N(C4CCC(=O)NC4=O)C6=O)CC5)CC3)cc2)C(C)(C)[C@H]1Oc1ccc(C#N)c(Cl)c1 (some centres not stated) |
| 22 | CC1(C)[C@H](NC(=O)c2ccc(N3CCN(CC4CCN(c5ccc6c(c5)C(=O)N(C5CCC(=O)NC5=O)C6=O)CC4)CC3)cc2)C(C)(C)[C@H]1Oc1ccc(C#N)c(C(F)(F)F)c1 (some centres not stated) |
| 30 | CC1(C)[C@H](NC(=O)c2ccc(N3CCN(CC4CC5(C4)CN(c4ccc6c(c4)C(=O)N(C4CCC(=O)NC4=O)C6=O)C5)CC3)cc2)C(C)(C)[C@H]1Oc1ccc(C#N)c(Cl)c1 (some centres not stated) |
| 38 | CC1(C)[C@H](NC(=O)c2ccc(N3CCN(C4CC5(CCN(c6ccc7c(c6)C(=O)N(C6CCC(=O)NC6=O)C7=O)C5)C4)CC3)cc2)C(C)(C)[C@H]1Oc1ccc(C#N)c(Cl)c1 (some centres not stated) |
| 10 | CC1(C)[C@H](NC(=O)c2ccc(NCCCCCCNc3cccc4c3C(=O)N(C3CCC(=O)NC3=O)C4=O)cc2)C(C)(C)[C@H]1Oc1ccc(C#N)c(Cl)c1 (some centres not stated) |
| 6 | CC1(C)[C@H](NC(=O)c2ccc(N3CCN(CC4CCN(c5ccc6c(c5)C(=O)N(C5CCC(=O)NC5=O)C6=O)CC4)CC3)cc2)C(C)(C)[C@H]1Oc1cnc(C#N)c(C(F)(F)F)c1 (some centres not stated) |

| Structure (SMILES) | Activity [%] |
| --- | --- |
| CC1(C)[C@H](NC(=O)c2ccc(N3CCN(C4CN(c5ccc6c(c5)C(=O)N(C5CCC(=O)NC5=O)C6=O)C4)CC3)cc2)C(C)(C)[C@H]1Oc1ccc(C#N)c(Cl)c1 (some centres not stated) | 54 |

target: T1, Protein cereblon/Androgen receptor; test: Protac activity at CRBN/AR in human VCaP cells assessed as induction of AR degradation at 0.1 uM measured after 24 hrs by western blot analysis relative to control; assay type: cell-based; conditions: not given

| Activity [%] | Structure (SMILES) |
| --- | --- |
| 79 | CC1(C)[C@H](NC(=O)c2ccc(NCCCCCCCNc3ccc4c(c3)C(=O)N(C3CCC(=O)NC3=O)C4=O)cc2)C(C)(C)[C@H]1Oc1ccc(C#N)c(Cl)c1 (some centres not stated) |
| 67 | CC1(C)[C@H](NC(=O)c2ccc(N3CCN(C4CCC5(CC4)CCN(c4ccc6c(c4)C(=O)N(C4CCC(=O)NC4=O)C6=O)CC5)CC3)cc2)C(C)(C)[C@H]1Oc1ccc(C#N)c(Cl)c1 (some centres not stated) |
| 87 | CC1(C)[C@H](NC(=O)c2ccc(N3CCN(CC4CCN(c5ccc6c(c5)C(=O)N(C5CCC(=O)NC5=O)C6=O)CC4)CC3)cc2)C(C)(C)[C@H]1Oc1ccc(C#N)c(C(F)(F)F)c1 (some centres not stated) |
| 97 | CC1(C)[C@H](NC(=O)c2ccc(N3CCN(CC4CC5(C4)CN(c4ccc6c(c4)C(=O)N(C4CCC(=O)NC4=O)C6=O)C5)CC3)cc2)C(C)(C)[C@H]1Oc1ccc(C#N)c(Cl)c1 (some centres not stated) |
| 87 | CC1(C)[C@H](NC(=O)c2ccc(N3CCN(C4CC5(CCN(c6ccc7c(c6)C(=O)N(C6CCC(=O)NC6=O)C7=O)C5)C4)CC3)cc2)C(C)(C)[C@H]1Oc1ccc(C#N)c(Cl)c1 (some centres not stated) |
| 43 | CC1(C)[C@H](NC(=O)c2ccc(NCCCCCCNc3cccc4c3C(=O)N(C3CCC(=O)NC3=O)C4=O)cc2)C(C)(C)[C@H]1Oc1ccc(C#N)c(Cl)c1 (some centres not stated) |
| 33 | CC1(C)[C@H](NC(=O)c2ccc(N3CCN(CC4CCN(c5ccc6c(c5)C(=O)N(C5CCC(=O)NC5=O)C6=O)CC4)CC3)cc2)C(C)(C)[C@H]1Oc1cnc(C#N)c(C(F)(F)F)c1 (some centres not stated) |

| Structure (SMILES) | Activity [%] |
| --- | --- |
| CC1(C)[C@H](NC(=O)c2ccc(N3CCN(C4CN(c5ccc6c(c5)C(=O)N(C5CCC(=O)NC5=O)C6=O)C4)CC3)cc2)C(C)(C)[C@H]1Oc1ccc(C#N)c(Cl)c1 (some centres not stated) | 91 |

target: T1, Protein cereblon/Androgen receptor; test: Protac activity at CRBN/AR in human VCaP cells assessed as induction of AR degradation at 0.01 uM measured after 24 hrs by western blot analysis relative to control; assay type: cell-based; conditions: not given
Outline: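 VCaP cells treated 24 h at 1, 10, 100 and 1000 nM; lysed in RIPA with protease/phosphatase inhibitors, run on 4–12% SDS-PAGE, blotted to PVDF. AR bands background-subtracted and normalized to loading control; degradation relative to DMSO, average of three independent experiments.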

| Activity [%] | Structure (SMILES) |
| --- | --- |
| 58 | CC1(C)[C@H](NC(=O)c2ccc(NCCCCCCCNc3ccc4c(c3)C(=O)N(C3CCC(=O)NC3=O)C4=O)cc2)C(C)(C)[C@H]1Oc1ccc(C#N)c(Cl)c1 (some centres not stated) |
| 38 | CC1(C)[C@H](NC(=O)c2ccc(N3CCN(C4CCC5(CC4)CCN(c4ccc6c(c4)C(=O)N(C4CCC(=O)NC4=O)C6=O)CC5)CC3)cc2)C(C)(C)[C@H]1Oc1ccc(C#N)c(Cl)c1 (some centres not stated) |
| 45 | CC1(C)[C@H](NC(=O)c2ccc(N3CCN(CC4CCN(c5ccc6c(c5)C(=O)N(C5CCC(=O)NC5=O)C6=O)CC4)CC3)cc2)C(C)(C)[C@H]1Oc1ccc(C#N)c(C(F)(F)F)c1 (some centres not stated) |
| 82 | CC1(C)[C@H](NC(=O)c2ccc(N3CCN(CC4CC5(C4)CN(c4ccc6c(c4)C(=O)N(C4CCC(=O)NC4=O)C6=O)C5)CC3)cc2)C(C)(C)[C@H]1Oc1ccc(C#N)c(Cl)c1 (some centres not stated) |
| 80 | CC1(C)[C@H](NC(=O)c2ccc(N3CCN(C4CC5(CCN(c6ccc7c(c6)C(=O)N(C6CCC(=O)NC6=O)C7=O)C5)C4)CC3)cc2)C(C)(C)[C@H]1Oc1ccc(C#N)c(Cl)c1 (some centres not stated) |
| 22 | CC1(C)[C@H](NC(=O)c2ccc(NCCCCCCNc3cccc4c3C(=O)N(C3CCC(=O)NC3=O)C4=O)cc2)C(C)(C)[C@H]1Oc1ccc(C#N)c(Cl)c1 (some centres not stated) |
| 12 | CC1(C)[C@H](NC(=O)c2ccc(N3CCN(CC4CCN(c5ccc6c(c5)C(=O)N(C5CCC(=O)NC5=O)C6=O)CC4)CC3)cc2)C(C)(C)[C@H]1Oc1cnc(C#N)c(C(F)(F)F)c1 (some centres not stated) |

| Structure (SMILES) | Activity [%] |
| --- | --- |
| CC1(C)[C@H](NC(=O)c2ccc(N3CCN(C4CN(c5ccc6c(c5)C(=O)N(C5CCC(=O)NC5=O)C6=O)C4)CC3)cc2)C(C)(C)[C@H]1Oc1ccc(C#N)c(Cl)c1 (some centres not stated) | 77 |

target: T1, Protein cereblon/Androgen receptor; test: Protac activity at CRBN/AR in human VCAP cells assessed as induction of AR degradation at 1 uM by western blot analysis relative to control; assay type: cell-based; conditions: time 24.0 hrs

| Activity [%] | Structure (SMILES) |
| --- | --- |
| 62 | CC1(C)[C@H](NC(=O)c2ccc(NCCCCCCCNc3ccc4c(c3)C(=O)N(C3CCC(=O)NC3=O)C4=O)cc2)C(C)(C)[C@H]1Oc1ccc(C#N)c(Cl)c1 (some centres not stated) |
| 80 | CC1(C)[C@H](NC(=O)c2ccc(N3CCN(C4CCC5(CC4)CCN(c4ccc6c(c4)C(=O)N(C4CCC(=O)NC4=O)C6=O)CC5)CC3)cc2)C(C)(C)[C@H]1Oc1ccc(C#N)c(Cl)c1 (some centres not stated) |
| 90 | CC1(C)[C@H](NC(=O)c2ccc(N3CCN(CC4CCN(c5ccc6c(c5)C(=O)N(C5CCC(=O)NC5=O)C6=O)CC4)CC3)cc2)C(C)(C)[C@H]1Oc1ccc(C#N)c(C(F)(F)F)c1 (some centres not stated) |
| 95 | CC1(C)[C@H](NC(=O)c2ccc(N3CCN(CC4CC5(C4)CN(c4ccc6c(c4)C(=O)N(C4CCC(=O)NC4=O)C6=O)C5)CC3)cc2)C(C)(C)[C@H]1Oc1ccc(C#N)c(Cl)c1 (some centres not stated) |
| 84 | CC1(C)[C@H](NC(=O)c2ccc(N3CCN(C4CC5(CCN(c6ccc7c(c6)C(=O)N(C6CCC(=O)NC6=O)C7=O)C5)C4)CC3)cc2)C(C)(C)[C@H]1Oc1ccc(C#N)c(Cl)c1 (some centres not stated) |
| 48 | CC1(C)[C@H](NC(=O)c2ccc(NCCCCCCNc3cccc4c3C(=O)N(C3CCC(=O)NC3=O)C4=O)cc2)C(C)(C)[C@H]1Oc1ccc(C#N)c(Cl)c1 (some centres not stated) |
| 41 | CC1(C)[C@H](NC(=O)c2ccc(N3CCN(CC4CCN(c5ccc6c(c5)C(=O)N(C5CCC(=O)NC5=O)C6=O)CC4)CC3)cc2)C(C)(C)[C@H]1Oc1cnc(C#N)c(C(F)(F)F)c1 (some centres not stated) |

| Structure (SMILES) | Activity [%] |
| --- | --- |
| CC1(C)[C@H](NC(=O)c2ccc(N3CCN(C4CN(c5ccc6c(c5)C(=O)N(C5CCC(=O)NC5=O)C6=O)C4)CC3)cc2)C(C)(C)[C@H]1Oc1ccc(C#N)c(Cl)c1 (some centres not stated) | 73 |

Source: ChEMBL document CHEMBL4842367, “Strategies toward Discovery of Potent and Orally Bioavailable Proteolysis Targeting Chimera Degraders of Androgen Receptor for the Treatment of Prostate Cancer” (J Med Chem, 2021)
